From ChEMBL document CHEMBL4382268, “Glycyrrhetinic acid derivatives containing aminophosphonate ester species as multidrug resistance reversers that block the NF-κB pathway and cell proliferation” (Bioorg Med Chem Lett, 2018)
Activity calls are given as the source filed them. The calls are words filed in the database; no cut-off is given here.

Key:
[1] = system: A549; test: Induction of apoptosis in human A549 cells assessed as late apoptotic cells at 20 uM after 24 hrs by annexin V-FITC/propidium iodide staining-based flow cytometry analysis (reference value: 2.20%); type: functional
Procedure, shortened: (§1)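 A549 cells treated at 5, 10 and 20 µM for 24 h, then harvested and stained with Annexin V-FITC and PI. Flow cytometry quadrants: Q1 necrotic, Q2 late apoptotic/necrotic, Q3 early apoptotic, Q4 living. Performed three times.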

[2] = system: A549; test: Induction of apoptosis in human A549 cells assessed as late apoptotic cells at 5 uM after 24 hrs by annexin V-FITC/propidium iodide staining-based flow cytometry analysis (reference value: 2.20%); type: functional; procedure, shortened: as §1
[3] = target: T1, Inhibitor of NF-kappa-B kinase alpha/beta (Homo sapiens) (UniProt O14920+O15111); test: Inhibition of IKKalpha/beta phosphorylation in human A549 cells up to 20 uM after 24 hrs by Western blot analysis; type: cell-based
Procedure, shortened: (§2)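 A549 cells exposed to 5, 10 and 20 µM for 24 h. Western blots probed for NF-κB, p-IκBα, IκBα and p-IKKα/β, with GAPDH as internal control. Three experiments, representative blot shown.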

[4] = system: A549; test: Induction of apoptosis in human A549 cells assessed as viable cells at 5 uM after 24 hrs by annexin V-FITC/propidium iodide staining-based flow cytometry analysis (reference value: 96.0%); type: functional; details: A549, 24 h, read-out: Activity; procedure, shortened: as §1
[5] = system: A549; test: Cell cycle arrest in human A549 cells assessed as accumulation at G2 phase at 10 uM after 24 hrs by propidium iodide staining based flow cytometry (reference value: 14.1%); type: functional
[6] = Selectivity ratio of IC50 for cisplatin-resistant human SKOV3/DDP cells to IC50 for cisplatin sensitive human SKOV3 cells; type: functional
Procedure, shortened: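 IC50 determined in resistant SK-OV-3/CDDP cells divided by IC50 in parental SK-OV-3 cells. Each IC50 by MTT, three separate experiments each in triplicate.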

[7] = system: A549; test: Induction of apoptosis in human A549 cells assessed as necrotic apoptotic cells at 10 uM after 24 hrs by annexin V-FITC/propidium iodide staining-based flow cytometry analysis (reference value: 0.520%); type: functional; procedure, shortened: as §1
[8] = system: A549; test: Induction of apoptosis in human A549 cells assessed as early apoptotic cells at 5 uM after 24 hrs by annexin V-FITC/propidium iodide staining-based flow cytometry analysis (reference value: 1.28%); type: functional; procedure, shortened: as §1
[9] = system: A549; test: Induction of apoptosis in human A549 cells assessed as late apoptotic cells at 10 uM after 24 hrs by annexin V-FITC/propidium iodide staining-based flow cytometry analysis (reference value: 2.20%); type: functional; procedure, shortened: as §1
[10] = system: HepG2; test: Antiproliferative activity against human HepG2 cells after 48 hrs by MTT assay; type: functional, cell-based; details: HepG2, 48 h
Procedure, shortened: (§3)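 MTT read-out of antiproliferative activity across cancer lines HepG-2, NCI-H460, MGC-803, A549 and MG-63 and normal liver line HL-7702. IC50 given as mean ± S.D. of three separate experiments, each run in triplicate.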

[11] = system: A549; test: Induction of ROS generation in human A549 cells at 5 to 20 uM after 24 hrs by DCFH-DA staining-based fluorescence microscopic analysis; type: functional, cell-based
Procedure, shortened: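 Intracellular ROS in A549 cells after 24 h incubation, using DCF-DA probe. Green cytoplasmic fluorescence viewed by fluorescence microscopy against untreated control. Three experiments.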

[12] = system: MGC-803; test: Antiproliferative activity against human MGC803 cells after 48 hrs by MTT assay; type: functional, cell-based; details: MGC-803, 48 h; procedure, shortened: as §3
[13] = system: A549; test: Cell cycle arrest in human A549 cells assessed as accumulation at S phase at 10 uM after 24 hrs by propidium iodide staining based flow cytometry (reference value: 38.76%); type: functional
[14] = system: A549; test: Induction of apoptosis in human A549 cells assessed as early apoptotic cells at 10 uM after 24 hrs by annexin V-FITC/propidium iodide staining-based flow cytometry analysis (reference value: 1.28%); type: functional; procedure, shortened: as §1
[15] = system: A549; test: Induction of apoptosis in human A549 cells after 24 hrs by annexin V-FITC/propidium iodide staining-based flow cytometry analysis; type: functional, cell-based; procedure, shortened: as §1
[16] = system: A549; test: Antimigratory activity against human A549 cells after 24 hrs by crystal violet staining based fluorescence microscopic analysis; type: functional, cell-based
Procedure, shortened: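 Transwell migration of A549 cells incubated at 5, 10 and 20 µM for 24 h. Performed three times, representative images shown.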

[17] = system: A549; test: Reduction in IkappaBalpha level in human A549 cells up to 20 uM after 24 hrs by Western blot analysis; type: functional, cell-based; procedure, shortened: as §2
[18] = system: A549; test: Cell cycle arrest in human A549 cells assessed as accumulation at G1 phase at 5 uM after 24 hrs by propidium iodide staining based flow cytometry (reference value: 47.0%); type: functional
[19] = system: A549; test: Cell cycle arrest in human A549 cells assessed as accumulation at S phase at 5 uM after 24 hrs by propidium iodide staining based flow cytometry (reference value: 38.76%); type: functional
[20] = Growth inhibition of cisplatin-resistant human SKOV3/DDP cells after 48 hrs by MTT assay; type: functional; details: SK-OV-3, 48 h
Procedure, shortened: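 MTT growth inhibition in the paired ovarian lines, cisplatin-sensitive SK-OV-3 and cisplatin-resistant SK-OV-3/CDDP. IC50 given as mean ± S.D. of three separate experiments, each in triplicate.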

[21] = system: NCI-H460; test: Antiproliferative activity against human NCI-H460 cells after 48 hrs by MTT assay; type: functional, cell-based; details: NCI-H460, 48 h; procedure, shortened: as §3
[22] = target: T1, Inhibitor of NF-kappa-B kinase alpha/beta (Homo sapiens); test: Inhibition of IKKalpha/beta-mediated IkappaBalpha phosphorylation in human A549 cells after 24 hrs by Western blot analysis; type: cell-based; procedure, shortened: as §2
[23] = system: A549; test: Induction of apoptosis in human A549 cells assessed as necrotic apoptotic cells at 20 uM after 24 hrs by annexin V-FITC/propidium iodide staining-based flow cytometry analysis (reference value: 0.520%); type: functional; procedure, shortened: as §1
[24] = system: L02; test: Antiproliferative activity against human HL-7702 cells after 48 hrs by MTT assay; type: functional, cell-based; details: L02, 48 h; procedure, shortened: as §3
[25] = system: A549; test: Cell cycle arrest in human A549 cells assessed as accumulation at G1 phase at 20 uM after 24 hrs by propidium iodide staining based flow cytometry (reference value: 47.0%); type: functional
[26] = system: A549; test: Cell cycle arrest in human A549 cells assessed as accumulation at G1 phase at 10 uM after 24 hrs by propidium iodide staining based flow cytometry (reference value: 47.0%); type: functional
[27] = system: A549; test: Cell cycle arrest in human A549 cells assessed as accumulation at G2 phase at 5 uM after 24 hrs by propidium iodide staining based flow cytometry (reference value: 14.1%); type: functional
[28] = Inhibition of TNF-alpha induced NF-kappaB activation in human A549 cells after 7 hrs by Bright-Glo luciferase reporter gene assay; type: cell-based; details: Homo sapiens, A549, 7 h; read-out: IC50
Procedure, shortened: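 A549 cells transiently cotransfected with an NF-κB-Luc reporter and stimulated with TNF-α. Luciferase read-out of inhibition gives IC50, the mean of at least three independent experiments each with triplicates.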

[29] = system: A549; test: Antiproliferative activity against human A549 cells after 48 hrs by MTT assay; type: functional, cell-based; details: A549, 48 h; procedure, shortened: as §3
[30] = system: A549; test: Induction of apoptosis in human A549 cells assessed as viable cells at 20 uM after 24 hrs by annexin V-FITC/propidium iodide staining-based flow cytometry analysis (reference value: 96.0%); type: functional; details: A549, 24 h, read-out: Activity; procedure, shortened: as §1

Structure (SMILES): CCOP(=O)(OCC)C(Nc1ccc(CC(=O)NCCCCNC(=O)[C@@]2(C)CC[C@]3(C)CC[C@]4(C)C(=CC(=O)[C@@H]5[C@@]6(C)CC[C@H](OC(C)=O)C(C)(C)[C@@H]6CC[C@]54C)[C@@H]3C2)cc1)c1ccc(F)cc1 (stereo not given in full)
- Activity [1]: 39.7%
- Activity [2]: 11.6%
- inhibition [3]: Active
- viability at 5 µM [4]: 86.4%
- Activity [5]: 9.9%
- Ratio IC50 [6]: 0.92
- Activity [7]: 0.386%
- Activity [8]: 1.96%
- Activity [9]: 22.6%
- IC50 [10]: 9.11 µM
- Activity [11]: Active
- IC50 [12]: 8.73 µM
- Activity [13]: 43.6%
- Activity [14]: 19.1%
- Activity [15]: Dose-dependent effect
- Activity [16]: Dose-dependent effect
- Activity [17]: Active
- Activity [18]: 59.91%
- Activity [19]: 40.09%
- IC50 [20]: 8.94 µM
- IC50 [21]: 8.28 µM
- inhibition [22]: Dose-dependent effect
- Activity [23]: 0.509%
- IC50 [24]: > 50 µM
- Activity [25]: 43.02%
- Activity [26]: 46.5%
- Activity [27]: 0%
- IC50 [28]: 0.97 µM
- IC50 [29]: 6.25 µM
- viability at 20 µM [30]: 40.3%
